Laboratory results taken from ChEMBL document CHEMBL1143019, “Hybrid molecules of estrone: new compounds with potential antibacterial, antifungal, and antiproliferative activities” (2007).
≈ marks a conversion by molar mass, not a printed value.

Experiments:
[1] = test system: Mycobacterium tuberculosis; test: Antimicrobial activity against Mycobacterium tuberculosis My 331/88 after 14 days; type: functional; conditions: 336 h
[2] = test system: Mycobacterium tuberculosis; test: Antimicrobial activity against Mycobacterium tuberculosis My 331/88 after 21 days; type: functional; conditions: 504 h
Mycobacterium avium [3] = test: Antimicrobial activity against Mycobacterium avium My 330/88 after 14 days; type: functional; conditions: 336 h
Mycobacterium avium [4] = test: Antimicrobial activity against Mycobacterium avium My 330/88 after 21 days; type: functional; conditions: 504 h
Mycobacterium kansasii [5] = test: Antimicrobial activity against Mycobacterium kansasii My 235/80 after 7 days; type: functional; conditions: 168 h
In short: (§1)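 Run in Šula semisynthetic liquid medium containing bovine serum. Compounds added as DMSO solutions at final concentrations of […]. Each strain was also inoculated onto Löwenstein–Jensen medium to control inoculum sterility and growth.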

Mycobacterium kansasii [6] = test: Antimicrobial activity against Mycobacterium kansasii My 235/80 after 14 days; type: functional; conditions: 336 h; in short: as §1
Mycobacterium kansasii [7] = test: Antimicrobial activity against Mycobacterium kansasii My 235/80 after 21 days; type: functional; conditions: 504 h; in short: as §1
Mycobacterium kansasii [8] = test: Antimicrobial activity against Mycobacterium kansasii My 6509/96 after 7 days; type: functional; conditions: 168 h; in short: as §1
Mycobacterium kansasii [9] = test: Antimicrobial activity against Mycobacterium kansasii My 6509/96 after 14 days; type: functional; conditions: 336 h; in short: as §1
Mycobacterium kansasii [10] = test: Antimicrobial activity against Mycobacterium kansasii My 6509/96 after 21 days; type: functional; conditions: 504 h; in short: as §1
L929 = test: Antiproliferative activity against mouse L929 cells after 72 hrs; type: functional; conditions: L929, 72 h
In short: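 About 10,000 adherent cells per well in RPMI 1640 with 10% heat-inactivated FBS and penicillin/streptomycin, without HEPES. Exposed to 10 concentrations for 72 h at 37 °C in humidified 5% CO₂. Monolayers fixed with glutaraldehyde, stained 15 min with 0.05% methylene blue, and eluted with 0.33 N HCl; OD read at 630 nm. GI50 derived from dose–response curves relative to control.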

K562 = test: Antiproliferative activity against human K562 cells after 72 hrs; type: functional; conditions: K562, 72 h
In short: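 About 10,000 suspension cells per well in RPMI 1640 with 10% heat-inactivated FBS and penicillin/streptomycin, without HEPES. Exposed to 10 concentrations for 72 h at 37 °C in humidified 5% CO₂. Wells diluted 1:50 in CASYTON and counted electronically, each result the mean of three successive counts. GI50 is where the concentration–response curve crosses 50% of control cell count.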

HeLa = test: Cytotoxicity against human HeLa cells after 72 hrs; type: functional; conditions: for CC50: Homo sapiens, HeLa, 72 h
In short: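 About 10,000 cells per well in RPMI 1640 were preincubated 48 h without compound. The 10 test concentrations were then applied onto the monolayers and incubated 72 h at 37 °C in humidified 5% CO₂. Monolayers fixed with glutaraldehyde, stained with 0.05% methylene blue, and eluted with 0.33 N HCl; optical density measured at 630 nm.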

Candida albicans [11] = test: Antifungal activity against Candida albicans ATCC 44859 after 24 hrs; type: functional; conditions: ATCC 44859, 24 h
In short: (§2)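 Modified NCCLS M27-A broth microdilution with clinical isolates subcultured on Sabouraud dextrose agar. Suspensions diluted 1:50 in RPMI 1640 to give a final inoculum of 0.5–2.5×10³ CFU/mL for yeasts or 0.5–5×10⁴ CFU/mL for molds. The RPMI had L-glutamine, no bicarbonate, and 0.165 M MOPS to pH 7.0. Twofold dilutions from 250 to 0.49. Plates held at 35 °C, humid, without agitation. MIC is the lowest concentration giving ≥80% inhibition versus drug-free control, read at 24 and 48 h.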

Candida albicans [12] = test: Antifungal activity against Candida albicans ATCC 44859 after 48 hrs; type: functional; conditions: ATCC 44859, 48 h; in short: as §2
Candida tropicalis [13] = test: Antifungal activity against Candida tropicalis 156 after 24 hrs; type: functional; in short: as §2
Candida tropicalis [14] = test: Antifungal activity against Candida tropicalis 156 after 48 hrs; type: functional; in short: as §2
Pichia kudriavzevii [15] = test: Antifungal activity against Candida krusei E28 after 24 hrs; type: functional; in short: as §2
Pichia kudriavzevii [16] = test: Antifungal activity against Candida krusei E28 after 48 hrs; type: functional; in short: as §2
Nakaseomyces glabratus [17] = test: Antifungal activity against Candida glabrata 20/I after 24 hrs; type: functional; in short: as §2
Nakaseomyces glabratus [18] = test: Antifungal activity against Candida glabrata 20/I after 48 hrs; type: functional; in short: as §2
Trichosporon beigelii [19] = test: Antifungal activity against Trichosporon beigelii 1188 after 24 hrs; type: functional; in short: as §2
Trichosporon beigelii [20] = test: Antifungal activity against Trichosporon beigelii 1188 after 48 hrs; type: functional; in short: as §2
Aspergillus fumigatus [21] = test: Antifungal activity against Aspergillus fumigatus 231 after 24 hrs; type: functional; in short: as §2
Aspergillus fumigatus [22] = test: Antifungal activity against Aspergillus fumigatus 231 after 48 hrs; type: functional; in short: as §2
Lichtheimia corymbifera [23] = test: Antifungal activity against Absidia corymbifera 272 after 24 hrs; type: functional; in short: as §2
Lichtheimia corymbifera [24] = test: Antifungal activity against Absidia corymbifera 272 after 48 hrs; type: functional; in short: as §2
Trichophyton benhamiae [25] = test: Antifungal activity against Trichophyton mentagrophytes 445 after 72 hrs; type: functional, Arthroderma benhamiae
In short: (§3)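 Same modified M27-A microdilution with the mold inoculum of 0.5–5×10⁴ CFU/mL. Medium was RPMI 1640 with L-glutamine, no bicarbonate, and 0.165 M MOPS at pH 7.0. Twofold dilutions from 250 to 0.49. Incubated at 35 °C in a humid atmosphere.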

Trichophyton benhamiae [26] = test: Antifungal activity against Trichophyton mentagrophytes 445 after 120 hrs; type: functional, Arthroderma benhamiae; in short: as §3

Row | Compound | MIC [1] | MIC [2] | MIC (Mycobacterium avium [3]) | MIC (Mycobacterium avium [4]) | MIC (Mycobacterium kansasii [5]) | MIC (Mycobacterium kansasii [6]) | MIC (Mycobacterium kansasii [7]) | MIC (Mycobacterium kansasii [8]) | MIC (Mycobacterium kansasii [9]) | MIC (Mycobacterium kansasii [10]) | GI50 (L929) | GI50 (K562) | CC10 (HeLa) | CC50 (HeLa) | MIC (Candida albicans [11]) | MIC (Candida albicans [12]) | MIC (Candida tropicalis [13]) | MIC (Candida tropicalis [14]) | MIC (Pichia kudriavzevii [15]) | MIC (Pichia kudriavzevii [16]) | further results
1 | Sc1nnnn1-c1ccc(Cl)c(Cl)c1 | 250 µM (≈ 61.8 µg/mL) | 250 µM (≈ 61.8 µg/mL) | > 250 µM | > 500 µM | 500 µM (≈ 124 µg/mL) | 500 µM (≈ 124 µg/mL) | 500 µM (≈ 124 µg/mL) | 250 µM (≈ 61.8 µg/mL) | 500 µM (≈ 124 µg/mL) | 500 µM (≈ 124 µg/mL) | 33.4 µg/mL (≈ 135 µM) | 31 µg/mL (≈ 125 µM) | 18.1 µg/mL (≈ 73.2 µM) | 33.3 µg/mL (≈ 135 µM) |  |  |  |  |  |  | 
2 | C[C@]12CC[C@@H]3c4ccc(OCCCCCCCSc5nnnn5-c5ccc(Cl)cc5)cc4CC[C@H]3[C@@H]1CCC2=O |  |  |  |  |  |  |  |  |  |  | > 50 µg/mL | > 50 µg/mL | 50 µg/mL (≈ 86.3 µM) | > 50 µg/mL | > 250 µM | > 250 µM | > 250 µM | > 250 µM | > 250 µM | > 250 µM | MIC (Nakaseomyces glabratus [17]): > 250 µM; MIC (Nakaseomyces glabratus [18]): > 250 µM; MIC (Trichosporon beigelii [19]): > 250 µM; MIC (Trichosporon beigelii [20]): > 250 µM; MIC (Aspergillus fumigatus [21]): 250 µM (≈ 145 µg/mL); MIC (Aspergillus fumigatus [22]): > 250 µM; MIC (Lichtheimia corymbifera [23]): > 250 µM; MIC (Lichtheimia corymbifera [24]): > 250 µM; MIC (Trichophyton benhamiae [25]): > 250 µM; MIC (Trichophyton benhamiae [26]): > 250 µM
3 | C[C@@H]1[C@H](O)[C@@H](C)/C=C/C=C/C=C/C=C/C=C/C=C/C=C/[C@H](O[C@@H]2O[C@H](C)[C@@H](O)[C@H](N)[C@@H]2O)C[C@@H]2O[C@](O)(C[C@@H](O)C[C@@H](O)[C@H](O)CC[C@@H](O)C[C@@H](O)CC(=O)O[C@H]1C)C[C@H](O)[C@H]2C(=O)O [AMPHOTERICIN B] |  |  |  |  |  |  |  |  |  |  |  |  |  |  | 0.02 µM (≈ 0.0185 µg/mL) | 0.07 µM (≈ 0.0647 µg/mL) | 0.07 µM (≈ 0.0647 µg/mL) | 0.07 µM (≈ 0.0647 µg/mL) | 0.14 µM (≈ 0.129 µg/mL) | 0.14 µM (≈ 0.129 µg/mL) | MIC (Nakaseomyces glabratus [17]): 0.04 µM (≈ 0.037 µg/mL); MIC (Nakaseomyces glabratus [18]): 0.14 µM (≈ 0.129 µg/mL); MIC (Trichosporon beigelii [19]): 1.08 µM (≈ 0.998 µg/mL); MIC (Trichosporon beigelii [20]): 2.16 µM (≈ 2 µg/mL); MIC (Aspergillus fumigatus [21]): 0.27 µM (≈ 0.25 µg/mL); MIC (Aspergillus fumigatus [22]): 0.27 µM (≈ 0.25 µg/mL); MIC (Lichtheimia corymbifera [23]): 1.08 µM (≈ 0.998 µg/mL); MIC (Lichtheimia corymbifera [24]): 2.16 µM (≈ 2 µg/mL)
4 | Sc1nnnn1-c1ccc(Cl)cc1 | 500 µM (≈ 106 µg/mL) | > 500 µM | > 500 µM | > 500 µM | 500 µM (≈ 106 µg/mL) | > 500 µM | > 500 µM | 250 µM (≈ 53.2 µg/mL) | 500 µM (≈ 106 µg/mL) | > 500 µM | > 50 µg/mL | 42.6 µg/mL (≈ 200 µM) | 26.4 µg/mL (≈ 124 µM) | 48.9 µg/mL (≈ 230 µM) |  |  |  |  |  |  | 
5 | Clc1ccc(-n2nnnc2SCc2ccccc2)cc1 | 16 µM (≈ 4.84 µg/mL) |  | 62.5 µM (≈ 18.9 µg/mL) |  | 16 µM (≈ 4.84 µg/mL) | 32 µM (≈ 9.69 µg/mL) |  | 16 µM (≈ 4.84 µg/mL) | 16 µM (≈ 4.84 µg/mL) |  | 16.7 µg/mL (≈ 55.2 µM) | > 50 µg/mL | 5 µg/mL (≈ 16.5 µM) | 50 µg/mL (≈ 165 µM) | > 250 µM | > 250 µM | > 250 µM | > 250 µM | > 250 µM | > 250 µM | MIC (Nakaseomyces glabratus [17]): > 250 µM; MIC (Nakaseomyces glabratus [18]): > 250 µM; MIC (Trichosporon beigelii [19]): > 250 µM; MIC (Trichosporon beigelii [20]): > 250 µM; MIC (Aspergillus fumigatus [21]): 62.5 µM (≈ 18.9 µg/mL); MIC (Aspergillus fumigatus [22]): 62.5 µM (≈ 18.9 µg/mL); MIC (Lichtheimia corymbifera [23]): > 250 µM; MIC (Lichtheimia corymbifera [24]): > 250 µM; MIC (Trichophyton benhamiae [25]): 31.3 µM (≈ 9.48 µg/mL); MIC (Trichophyton benhamiae [26]): 62.5 µM (≈ 18.9 µg/mL)
6 | NNC(=O)c1ccncc1 [ISONIAZID] | 0.5 µM (≈ 0.0686 µg/mL) | 1 µM (≈ 0.137 µg/mL) | > 250 µM | > 250 µM | > 250 µM | > 250 µM | > 250 µM | 4 µM (≈ 0.549 µg/mL) | 4 µM (≈ 0.549 µg/mL) | 8 µM (≈ 1.1 µg/mL) |  |  |  |  |  |  |  |  |  |  | 
